Measured values as given in ChEMBL document CHEMBL1212735, “Metronidazole resistance in Prevotella spp. and description of a new nim gene in Prevotella baroniae” (2010).
Converted amounts (≈) assume the structure as drawn.

How the values were obtained:
Assay type in all cases: functional
[1] = tested on: Prevotella bivia; assay: Antimicrobial activity against Prevotella bivia LBN 332 deficient in nimI gene assessed as inhibition of growth after three consecutive subcultures on compound free medium by agar dilution method
Method in brief: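 Stability of induced resistance: metronidazole-selected isolates were subcultured three consecutive times on drug-free brucella blood agar (5% sheep blood, hemin, vitamin K1) under anaerobic conditions, then MIC was redetermined by CLSI agar dilution. Resistance was called stable if the MIC held within ±1 dilution. Duplicate experiments.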

[2] = tested on: Prevotella bivia; assay: Antimicrobial activity against slow growing colonies of Prevotella bivia LBP 4 deficient in nim gene assessed as inhibition of growth at 48 hrs by agar dilution method; settings: LBP 4, 48 h
Method in brief: (§1)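 Metronidazole MIC by agar dilution per CLSI M11-A7 on brucella agar with 5% sheep blood, hemin and vitamin K1. Plates incubated anaerobically at 35°C and read at 48 h, with a second reading after a further 72 h. B. fragilis ATCC 25285T and B. thetaiotaomicron ATCC 29741 served as controls. Done in duplicate; EUCAST breakpoints applied (S ≤4, R ≥8 μg/ml).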

[3] = tested on: Prevotella bivia; assay: Antimicrobial activity against Prevotella bivia LBN 331 deficient in nim gene assessed as inhibition of growth at 48 hrs by agar dilution method; settings: LBN 331, 48 h
Method in brief: (§2)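 Metronidazole MIC by agar dilution (CLSI M11-A7) on brucella agar with 5% sheep blood, hemin and vitamin K1. Plates were read after 48 h at 35°C under anaerobic conditions. Susceptible was MIC ≤ 4 μg/ml and resistant MIC ≥ 8 μg/ml (EUCAST). B. fragilis ATCC 25285T and B. thetaiotaomicron ATCC 29741 were run as controls. Duplicate assays.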

[4] = tested on: Prevotella bivia; assay: Antimicrobial activity against slow growing colonies of Prevotella bivia LBN 361 deficient in nim gene assessed as inhibition of growth at 48 hrs by agar dilution method; settings: LBN 361, 48 h; method in brief: as §1
[5] = tested on: Prevotella bivia; assay: Antimicrobial activity against Prevotella bivia LBN 464 deficient in nim gene assessed as inhibition of growth at 48 hrs by agar dilution method; settings: LBN 464, 48 h; method in brief: as §2
[6] = tested on: Prevotella bivia; assay: Antimicrobial activity against slow growing colonies of Prevotella bivia LBN 464 deficient in nim gene assessed as inhibition of growth at 48 hrs by agar dilution method; settings: LBN 464, 48 h; method in brief: as §1
[7] = tested on: Prevotella bivia; assay: Antimicrobial activity against slow growing colonies of Prevotella bivia LBN 350 deficient in nim gene assessed as inhibition of growth at 48 hrs by agar dilution method; settings: LBN 350, 48 h
Method in brief: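 Slowly growing colonies inside the Etest inhibition zone, seen after prolonged incubation (an additional 72 h after the 48 h reading), were subcultured without antibiotic. They were then retested for metronidazole MIC by agar dilution on supplemented brucella blood agar under anaerobic conditions.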

[8] = tested on: Prevotella nanceiensis; assay: Antimicrobial activity against Prevotella nanceiensis LBN 293b deficient in nimI gene assessed as inhibition of growth after several passages on plates containing increasing concentration of compound by agar dilution method; settings: Hoylesella nanceiensis
Method in brief: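 Induction of metronidazole resistance: bacterial suspensions inoculated onto brucella blood agar (5% sheep blood, hemin, vitamin K1) containing metronidazole at increasing concentrations, grown anaerobically at 37°C. Colonies growing at the highest concentration were retested for MIC by CLSI agar dilution on the same agar. Duplicate experiments.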

[9] = tested on: Prevotella bivia; assay: Antimicrobial activity against Prevotella bivia LBP 38 deficient in nim gene assessed as inhibition of growth at 48 hrs by agar dilution method; settings: LBP 38, 48 h; method in brief: as §2
[10] = tested on: Prevotella baroniae; assay: Antimicrobial activity against Prevotella baroniae LBN 466 expressing nim gene assessed as inhibition of growth at 48 hrs by agar dilution method; settings: Segatella baroniae, LBN 466, 48 h; method in brief: as §2
[11] = tested on: Prevotella bivia; assay: Antimicrobial activity against Prevotella bivia LBN 371 deficient in nimI gene assessed as inhibition of growth after three consecutive subcultures on compound free medium by agar dilution method
Method in brief: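 Resistance induction: bacterial suspensions were plated on supplemented brucella blood agar with rising metronidazole concentrations. Colonies from the highest concentration were tested by agar dilution. MIC was then redetermined after three consecutive subcultures on drug-free agar. Resistance counted as stable if the MIC held within ±1 dilution. Anaerobic growth at 37°C. Duplicate experiments.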

[12] = tested on: Prevotella bivia; assay: Antimicrobial activity against slow growing colonies of Prevotella bivia LBN 467 deficient in nim gene assessed as inhibition of growth at 48 hrs by agar dilution method; settings: LBN 467, 48 h; method in brief: as §1

Cc1ncc([N+](=O)[O-])n1CCO [METRONIDAZOLE]
MIC [1]: > 256 µg/mL | MIC [2]: 32 µg/mL (≈ 187 µM) | MIC [3]: 2 µg/mL (≈ 11.7 µM) | MIC [4]: 32 µg/mL (≈ 187 µM) | MIC [5]: 8 µg/mL (≈ 46.7 µM) | MIC [6]: 16 µg/mL (≈ 93.5 µM) | MIC [7]: 16 µg/mL (≈ 93.5 µM) | MIC [8]: 256 µg/mL (≈ 1500 µM) | MIC [9]: 2 µg/mL (≈ 11.7 µM) | MIC [10]: 2 µg/mL (≈ 11.7 µM) | MIC [11]: > 256 µg/mL | MIC [12]: 32 µg/mL (≈ 187 µM)
